Usually pKi stands for the negative decadic logarithm of the Ki, by convention in mol/L. Read a high pKi as a small Ki.

pKi: −log10 of the molar value.

Sequence of D(3) dopamine receptor (P35462 whole entry): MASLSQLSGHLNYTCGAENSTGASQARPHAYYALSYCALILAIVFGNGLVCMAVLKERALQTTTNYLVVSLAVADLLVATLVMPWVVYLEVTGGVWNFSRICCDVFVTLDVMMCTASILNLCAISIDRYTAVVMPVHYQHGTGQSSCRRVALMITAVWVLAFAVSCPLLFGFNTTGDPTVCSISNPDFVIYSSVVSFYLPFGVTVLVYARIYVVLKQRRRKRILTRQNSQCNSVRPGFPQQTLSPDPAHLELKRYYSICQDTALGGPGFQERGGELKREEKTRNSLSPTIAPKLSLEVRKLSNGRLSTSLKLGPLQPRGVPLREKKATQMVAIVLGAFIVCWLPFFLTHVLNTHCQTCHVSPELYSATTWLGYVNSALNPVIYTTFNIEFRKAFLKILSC

One test concerns the target D(3) dopamine receptor (Homo sapiens, UniProt P35462). The experiment in a line: Competitive inhibition of [3H]spiperone binding to the human dopamine receptor D3 expressed in CHO cells, expressed as 10log Ki. The format is cell-based. The essentials:
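Displacement of [3H]spiperone from human dopamine D3 receptors expressed in CHO K1 cells. Four to six test concentrations, each run in triplicate. IC50 from nonlinear regression, converted to Ki (nM) by Cheng–Prusoff, then reported as 10log Ki.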
With `COc1c(C(=O)NCCN2CCC(c3ccccc3)CC2)cc(Br)c2ccccc12`, the pKi was 7.10.

The molecule `COc1c(C(=O)NCCN2CCN(c3ccc(Cl)cc3Cl)CC2)cc(Br)c2ccccc12` gave a pKi of 7.00.

In turn, `CCOc1c(C(=O)NCCN2CCN(c3ccccn3)CC2)cc(Br)c2ccccc12` gave a pKi of 7.10.

In turn, `COc1ccc(Br)cc1C(=O)NCCN1CCN(c2ccccc2)CC1` had a pKi of 6.50.

Molecule `COc1ccccc1N1CCN(CCNC(=O)c2cc(Br)c3ccccc3c2OC)CC1` showed a pKi of 7.10.

`COc1c(C(=O)NCCN2CCN(c3ccc(F)cc3F)CC2)cc(Br)c2ccccc12` showed a pKi of 6.70.

`COc1c(C(=O)NCCN2CCN(c3ccc4ccccc4n3)CC2)cc(Br)c2ccccc12`: the pKi was 6.60.

Regarding `COc1c(C(=O)NCCN2CCN(c3cccc(C(F)(F)F)c3)CC2)cc(Br)c2ccccc12`, the pKi is 6.60.

The molecule `COc1c(C(=O)NCCN2CCN(c3ccc(C)cc3)CC2)cc(Br)c2ccccc12` had a negative logarithm of the Ki (pKi) of 6.60.

Molecule `CCc1cc(Cl)c(O)c(C(=O)NCCN2CCN(c3ccccc3)CC2)c1OC` had a pKi of 5.80.

For the molecule `COc1c(C(=O)NCCN2CCN(c3ccccn3)CC2)cc(Br)c2ccccc12`, the pKi was 7.10.

The molecule `COc1c(C(=O)NCCN2CCN(c3ccccc3C#N)CC2)cc(Br)c2ccccc12` had a pKi of 7.30.

On to `CCOc1c(C(=O)NCCN2CCN(c3cccc(C(F)(F)F)c3)CC2)cc(Br)c2ccccc12`, for which the pKi was 6.90.

In the case of `COc1c(C(=O)NCCN2CCN(c3ccccc3)CC2)cc(Cl)c2ccccc12`, the pKi is 7.30.

`COc1c(C(=O)NCCN2CCN(c3ccccc3Cl)CC2)cc(Br)c2ccccc12` gave a pKi of 7.40.

The molecule `COc1c(C(=O)NCCN2CCN(c3cccc(C)c3)CC2)cc(Br)c2ccccc12` showed a pKi of 6.50.

Take `COc1c(Cl)cc(Cl)c(O)c1C(=O)NCCN1CCN(c2ccccc2)CC1`: the pKi was 6.00.

Molecule `COc1c(C(=O)NCCN2CCN(c3ccccc3)CC2)cc2ccccc2c1Br` had a pKi of 6.50.

For the molecule `COc1c(C(=O)NCCN2CCN(c3ccc(Cl)c(Cl)c3)CC2)cc(Br)c2ccccc12`, the negative logarithm of the Ki (pKi) is 6.70.

Take `CCOc1c(C(=O)NCCN2CCN(c3ccccc3)CC2)cc(Br)c2ccccc12`: the pKi is 6.60.

The molecule `COc1c(C(=O)NCCN2CC=C(c3ccccc3)CC2)cc(Br)c2ccccc12` showed a pKi of 7.70.

In the case of `COc1ccc(Br)c(O)c1C(=O)NCCN1CCN(c2ccccc2)CC1`, the negative-log Ki (pKi) was 6.40.

The molecule `COc1c(C(=O)NCCN2CCN(c3cccc(Cl)c3Cl)CC2)cc(Cl)c2ccccc12` had a pKi of 7.40.

In turn, `COc1c(Cl)cc(Cl)c(O)c1C(=O)NCCN1CCN(c2cccc(Cl)c2Cl)CC1` gave a pKi of 6.30.

In turn, `COc1c(C(=O)NCCN2CCN(c3cccc(Cl)c3C)CC2)cc(Br)c2ccccc12` gave a pKi of 7.30.

Molecule `CCOc1c(C(=O)NCCN2CCN(c3ccccc3OC)CC2)cc(Br)c2ccccc12` had a pKi of 7.10.

For `COc1c(C(=O)NCCN2CCN(c3ccccc3)CC2)cc(Br)c2ccccc12`, the pKi was 7.60.

On to `COc1c(C(=O)NCCN2CCN(c3ccccc3C)CC2)cc(Br)c2ccccc12`, for which the pKi is 7.20.

Target in a further test: not listed separately
The experiment in a line: Competitive inhibition of [3H]spiperone binding to the human dopamine receptor D3 expressed in CHO cells, expressed as 10log Ki.
In the case of `COc1c(C(=O)NCCN2CCN(c3cccc(Cl)c3)CC2)cc(Br)c2ccccc12`, the “Log Ki(nM)” value worked out at 1.6.

The values above are taken from ChEMBL document CHEMBL1129965, “GRID/GOLPE 3D quantitative structure-activity relationship study on a set of benzamides and naphthamides, with affinity for the dopamine D3 receptor subtype” (J Med Chem, 1997).
